Data published in ChEMBL document CHEMBL1157638, “Fluorescent epigenetic small molecule induces expression of the tumor suppressor ras-association domain family 1A and inhibits human prostate xenograft” (J Med Chem, 2010).

Assays:
T47D [1] = assay: Growth inhibition of human T47D cells assessed as cell growth at 1 uM relative to untreated control; format: functional; conditions: read-out: Activity
Malme-3M = assay: Growth inhibition of human MALME-3M cells assessed as cell growth at 10 nM relative to untreated control; format: functional; conditions: read-out: Activity
NCI-H23 = assay: Growth inhibition of human NCI-H23 cells assessed as cell growth at 1 uM relative to untreated control; format: functional; conditions: read-out: Activity
NCI/ADR-RES = assay: Growth inhibition of human NCI/ADR-RES cells assessed as cell growth at 10 uM relative to untreated control; format: functional; conditions: read-out: Activity
PC-3 [2] = assay: Growth inhibition of human PC3 cells assessed as cell growth at 10 nM relative to untreated control; format: functional; conditions: read-out: Activity
SR [3] = assay: Growth inhibition of human SR cells assessed as cell growth at 10 uM relative to untreated control; format: functional; conditions: read-out: Activity
SK-MEL-2 [4] = assay: Growth inhibition of human SK-MEL-2 cells assessed as cell growth at 1 nM relative to untreated control; format: functional; conditions: read-out: Activity
SR [5] = assay: Growth inhibition of human SR cells assessed as cell growth at 1 nM relative to untreated control; format: functional; conditions: read-out: Activity
PC-3 [6] = assay: Growth inhibition of human PC3 cells assessed as cell growth at 10 uM relative to untreated control; format: functional; conditions: read-out: Activity
RXF 393 = assay: Growth inhibition of human RXF393 cells assessed as cell growth at 1 uM relative to untreated control; format: functional; conditions: read-out: Activity
SK-MEL-2 [7] = assay: Growth inhibition of human SK-MEL-2 cells assessed as cell growth at 10 uM relative to untreated control; format: functional; conditions: read-out: Activity
NCI-H226 [8] = assay: Growth inhibition of human NCI-H226 cells assessed as cell growth at 1 nM relative to untreated control; format: functional; conditions: read-out: Activity
[9] = Therapeutic index, ratio of toxic dose in BALB/c mouse to antitumor dose in human PC3 cells xenografted BALB/c mouse; format: cell-based, PC-3; conditions: in vivo, read-out: TI
PC-3 [10] = assay: Drug uptake in cytoplasm of human PC3 cells at 5 uM by confocal microscopy; format: ADME, cell-based; conditions: pc-3, 5 µM
Method in brief: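 PC-3 cells were plated overnight on fibronectin/[…]-coated slides and treated with 5 μM compound or DMSO for 1-6 h. Cells were PBS-washed, fixed in 4% formaldehyde, and stained with propidium iodide (nuclei) and anti-DNMT3a or anti-DNMT3b antibody. The compound was excited at 725 nm by multiphoton laser and imaged through a 500-550 nm filter by confocal microscopy.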

HOP-62 [11] = assay: Growth inhibition of human HOP62 cells assessed as cell growth at 1 nM relative to untreated control; format: functional; conditions: read-out: Activity
Method in brief: (§1)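 Run externally at the National Cancer Institute as a 59-cell-line panel screen, with concentrations up to 100 μM. Growth was scored relative to control, where negative growth or total cell kill was possible. Data are in the Supporting Information.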

SNB-19 = assay: Growth inhibition of human SNB19 cells assessed as cell growth at 10 nM relative to untreated control; format: functional; conditions: read-out: Activity
[12] = Growth inhibition of human […] cells assessed as cell growth at 10 uM relative to untreated control; format: functional; conditions: read-out: Activity
COLO 205 = assay: Growth inhibition of human COLO205 cells assessed as cell growth at 10 uM relative to untreated control; format: functional; conditions: read-out: Activity; method in brief: as §1
KM12 = assay: Growth inhibition of human KM12 cells assessed as cell growth at 1 uM relative to untreated control; format: functional; conditions: read-out: Activity
HL-60(TB) = assay: Growth inhibition of human HL-60(TB) cells assessed as cell growth at 1 uM relative to untreated control; format: functional; conditions: read-out: Activity
NCI-H226 [13] = assay: Growth inhibition of human NCI-H226 cells assessed as cell growth at 10 nM relative to untreated control; format: functional; conditions: read-out: Activity
NCI-H522 = assay: Growth inhibition of human NCI-H522 cells assessed as cell growth at 10 nM relative to untreated control; format: functional; conditions: read-out: Activity
SK-MEL-28 = assay: Growth inhibition of human SK-MEL-28 cells assessed as cell growth at 1 nM relative to untreated control; format: functional; conditions: read-out: Activity
SK-OV-3 = assay: Growth inhibition of human SKOV3 cells assessed as cell growth at 1 uM relative to untreated control; format: functional; conditions: read-out: Activity
[14] = Growth inhibition of human Hs 578T cells assessed as cell growth at 1 nM relative to untreated control; format: functional; conditions: read-out: Activity
SNB-75 = assay: Growth inhibition of human SNB75 cells assessed as cell growth at 100 nM relative to untreated control; format: functional; conditions: read-out: Activity
SN12C = assay: Growth inhibition of human SN12C cells; format: functional
NCI-H226 [15] = assay: Growth inhibition of human NCI-H226 cells assessed as cell growth at 1 uM relative to untreated control; format: functional; conditions: read-out: Activity
ACHN = assay: Growth inhibition of human ACHN cells; format: functional
NCI-H322M [16] = assay: Growth inhibition of human NCI-H322M cells assessed as cell growth at 10 uM relative to untreated control; format: functional; conditions: read-out: Activity
HOP-62 [17] = assay: Growth inhibition of human HOP62 cells assessed as cell growth at 1 uM relative to untreated control; format: functional; conditions: read-out: Activity; method in brief: as §1
T47D [18] = assay: Growth inhibition of human T47D cells assessed as cell growth at 100 nM relative to untreated control; format: functional; conditions: read-out: Activity
NCI-H322M [19] = assay: Growth inhibition of human NCI-H322M cells assessed as cell growth at 1 nM relative to untreated control; format: functional; conditions: read-out: Activity
MCF7 [20] = assay: Growth inhibition of human MCF7 cells assessed as cell growth at 10 nM relative to untreated control; format: functional; conditions: read-out: Activity
HOP-92 = assay: Growth inhibition of human HOP92 cells assessed as cell growth at 1 uM relative to untreated control; format: functional; conditions: read-out: Activity; method in brief: as §1
[21] = Growth inhibition of human Hs 578T cells assessed as cell growth at 10 uM relative to untreated control; format: functional; conditions: read-out: Activity
HCT-116 = assay: Growth inhibition of human HCT116 cells assessed as cell growth at 1 nM relative to untreated control; format: functional; conditions: read-out: Activity; method in brief: as §1
OVCAR-3 = assay: Growth inhibition of human OVCAR-3 cells assessed as cell growth at 100 nM relative to untreated control; format: functional; conditions: read-out: Activity
MCF7 [22] = assay: Growth inhibition of human MCF7 cells assessed as cell growth at 10 uM relative to untreated control; format: functional; conditions: read-out: Activity
MCF7 [23] = assay: Growth inhibition of human MCF7 cells assessed as cell growth at 1 uM relative to untreated control; format: functional; conditions: read-out: Activity
CCRF-CEM [24] = assay: Growth inhibition of human CCRF-CEM cells assessed as cell growth at 1 uM relative to untreated control; format: functional; conditions: read-out: Activity
A498 = assay: Growth inhibition of human A498 cells assessed as cell growth at 10 nM relative to untreated control; format: functional; conditions: read-out: Activity
OVCAR-4 = assay: Growth inhibition of human OVCAR4 cells; format: functional
[25] = Growth inhibition of human […] cells assessed as cell growth at 1 uM relative to untreated control; format: functional; conditions: read-out: Activity
CAKI-1 = assay: Growth inhibition of human Caki1 cells assessed as cell growth at 1 nM relative to untreated control; format: functional; conditions: read-out: Activity; method in brief: as §1
CCRF-CEM [26] = assay: Growth inhibition of human CCRF-CEM cells; format: functional
[27] = read-out: LC50 (the source's name)

COc1ccc2c(c1)[nH]c1c(C)c(OS(=O)(=O)c3cccc4c(N(C)C)cccc34)ccc12
growth at 1 µM (T47D [1]): 15% | growth at 0.01 µM (Malme-3M): 89% | growth at 1 µM (NCI-H23): 30% | growth at 10 µM (NCI/ADR-RES): 15% | growth at 0.01 µM (PC-3 [2]): 100% | growth at 10 µM (SR [3]): 7% | growth at 0.001 µM (SK-MEL-2 [4]): 115% | growth at 0.001 µM (SR [5]): 102% | growth at 10 µM (PC-3 [6]): 7% | growth at 1 µM (RXF 393): -29% | growth at 10 µM (SK-MEL-2 [7]): 18% | growth at 0.001 µM (NCI-H226 [8]): 91% | selectivity ratio [9]: > 55 | Drug uptake (PC-3 [10]): Active | growth at 0.001 µM (HOP-62 [11]): 101% | growth at 0.01 µM (SNB-19): 88% | growth at 10 µM [12]: -2% | growth at 10 µM (COLO 205): 1% | growth at 1 µM (KM12): 21% | growth at 1 µM (HL-60(TB)): -9% | growth at 0.01 µM (NCI-H226 [13]): 88% | growth at 0.01 µM (NCI-H522): 101% | growth at 0.001 µM (SK-MEL-28): 99% | growth at 1 µM (SK-OV-3): 32% | growth at 0.001 µM [14]: 105% | growth at 0.1 µM (SNB-75): 99% | GI50 (SN12C): 11.3 µM | TGI (SN12C): > 100 µM | CC50 (SN12C; [27]): > 100 µM | growth at 1 µM (NCI-H226 [15]): 51% | GI50 (ACHN): 7.38 µM | TGI (ACHN): > 100 µM | CC50 (ACHN; [27]): > 100 µM | growth at 10 µM (NCI-H322M [16]): 34% | growth at 1 µM (HOP-62 [17]): 55% | growth at 0.1 µM (T47D [18]): 82% | growth at 0.001 µM (NCI-H322M [19]): 98% | growth at 0.01 µM (MCF7 [20]): 86% | growth at 1 µM (HOP-92): 49% | growth at 10 µM [21]: -1% | growth at 0.001 µM (HCT-116): 100% | growth at 0.1 µM (OVCAR-3): 97% | growth at 10 µM (MCF7 [22]): 8% | growth at 1 µM (MCF7 [23]): 10% | growth at 1 µM (CCRF-CEM [24]): 1% | growth at 0.01 µM (A498): 83% | GI50 (OVCAR-4): 7.4 µM | TGI (OVCAR-4): > 100 µM | CC50 (OVCAR-4; [27]): > 100 µM | growth at 1 µM [25]: 1% | growth at 0.001 µM (CAKI-1): 98% | GI50 (CCRF-CEM [26]): 2.88 µM | TGI (CCRF-CEM [26]): > 100 µM | CC50 (CCRF-CEM [26]; [27]): > 100 µM
